Phagocytosis inh – blocks phagocytosis by macrophages; J774A.1 macrophage IgG-bead phagocytosis, imaging; inhibition, % at 5 µM; 110,000 compounds, 0.07% hits;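 active = inhibition above the mean of the plate negative controls plus 5 SD, cut at about 13% in these data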;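 also: phagocytic index as fraction of beads internalized from green versus red external bead signal; plate controls were DMSO negative control for no effect and cytochalasin-D positive control for full effect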
BB579 growth dn – yeast BB579 growth reduction in restrictive medium | 140,000 compounds, 0.51% hits | inhibition, % at 10 µM | S. cerevisiae BB579 growth, OD615, 48 h;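 active = inhibition above a set limit, 3 SD over the mean compound inhibition, cut at about 44% in these data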
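Test system: DeaD yeast strain BB579 / Buffer or medium: restrictive glucose-based CSMM-D medium / Doses: single 10 µM dose / Schedule: 4 h cell preincubation, 48 h compound exposure, 30 °C humidified / Technique: culture absorbance at 615 nm / Controls: amphotericin B positive control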
Measles CPE – protection of cells from measles virus | Measles virus-infected cells, CPE protection, absorbance | protection (pct of control), % at 4 µM | 140,000 compounds, 1.5% hits; in the data active = protection mostly above about 24%, no sharp cut-off; inactive = mostly below about 26%
RAM network inh – inhibitors of the yeast RAM network; S. cerevisiae dse1pr::URA3 reporter, 5-FOA growth OD615, 2 d; analog-sensitive cbk1-as2 kinase mutant strain; inhibition, % at 50 µM; 190,000 compounds, 1.8% hits; AID 868;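 active = inhibition above a set limit, 3 SD over mean compound inhibition, cut at about 8.4% in these data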;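 also: 0% = DMSO-only wells with no growth and 100% = 10 µM 1-NA-PP1 full growth; inhibition rescues growth on 5-FOA so higher OD means more RAM inhibition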
Yeast lifespan up – yeast lifespan extension. S. cerevisiae growth with nicotinamide, OD615; deaD strain in restrictive glucose medium. inhibition of the nicotinamide effect, % at 10 µM. 130,000 compounds, 0.68% hits. AID 775;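 active = inhibition above a set limit, placed 3 SD over the median of all compounds, cut at about 26% in these data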;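 also: 0% = nicotinamide-treated wells and 100% = cells grown without nicotinamide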
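Assay system: engineered S. cerevisiae DeaD replicative-lifespan strain, galactose-grown log-phase cells; Buffer or medium: CSMM-D glucose medium, restrictive; Probe or stimulus: nicotinamide 1.5 mM; Compound: single dose 10 µM compound, 0.25% DMSO; Schedule: 4 h preincubation then 48 h treatment at 30 °C; Technique: OD615 measurement.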
* hit, by the source's call; . = no result given; [ ] = remark or other dose. A selection: hits, their analogues and other compounds. The true share with any hit is near 3.6%.

SMILES	Phagocytosis inh	BB579 growth dn	Measles CPE	RAM network inh	Yeast lifespan up
CCCCN1C(=O)C(O)(CC(=O)c2c(C)n[nH]c2C)c2cc(Br)ccc21 (stereo not given)	1	-25	73*	1	-10
CC1=C(C(=O)OC(C)C)C(c2ccccc2)NC(=S)N1C (stereo not given)	-5	-32	5	-1	5
CCCc1cc(-c2n[nH]c(=S)n2C(C)c2ccccc2)cs1 (stereo not given)	0	50*	16	2	12
CCOc1ccc(/C=C/C(=O)Nc2cccc(C(C)=O)c2)cc1	-6	-39	7	9.7*	-2
CC(C)(C)NS(=O)(=O)c1ccc(CCC(=O)N2CCOCC2)cc1	22*[artifact]	-9	5	2	-6
Cc1cc(NC(=O)CSc2nc3sc4c(c3c(=O)n2C)CCCC4)no1	0	-55	33*	1	-3
CC12CCC(C(=O)NCc3ccccc3)(OC1=O)C2(C)C (stereo not given)	2	20	4	3	-6
CCOC(=O)Oc1ccc2oc(C)c(C(=O)OCCOC)c2c1	.	-7	3	2	-30
CC(=O)Nc1ccc(-c2csc(NCc3ccco3)n2)cc1	.	-14	11	2	.
Cc1ncc(C23CC4CC(CC(C4)C2)C3)[nH]1	-1	-34	9	1	152*
CSc1oc(-c2ccco2)nc1S(=O)(=O)c1ccc(Br)cc1	-2	-16	9	8.4*	-2
O=C(Nc1ccccc1)N1N=C(c2ccc(F)cc2)CC1c1ccc(F)cc1 (stereo not given)	-5	-7	25	9.6*	2
COc1ccc(NC(=O)C(CC(=O)O)C(C)c2ccccc2)cc1 (stereo not given)	.	.	.	0	.
COc1ccc(N2C(=O)CC(NCc3ccncc3)C2=O)cc1 (stereo not given)	.	-47	45*	1	21
CCC(C)(C(=O)NC1CCCCC1)N(Cc1ccco1)C(=O)Cc1cccs1 (stereo not given)	.	-11	3	2	-12
O=C(c1ccccc1)c1ccccc1C(=O)N1CCN(C(=O)c2ccccc2)CC1	.	.	.	2	.
O=C(OCC#CCSc1nnc(-c2ccccc2)o1)c1cccs1	-2	-28	17	3	-5
Nc1ccc(N2CCCCC2)c(Cl)c1	.	.	.	2	.
CCCNC(=O)CS(=O)Cc1nc(-c2ccccc2C)oc1C (stereo not given)	0	1	12	1	-7
CCC(=O)N1CCc2cc(S(=O)(=O)CCC(=O)Nc3ccc(C)cn3)ccc21	.	.	.	0	.
CCOC(=O)N1CCN(C(=O)/C=C/c2c(C)nn(-c3ccc(F)cc3)c2Cl)CC1	.	.	.	1	.
CCOC(=O)CSc1nnc(-c2ccco2)n1-c1ccc(C)cc1	-1	-30	38*	-1	4
CC1CCN(CCCCOc2ccccc2[N+](=O)[O-])CC1	.	-48	3	1	2
Cc1ccc(C)c(OCCCCn2cnc3ccccc3c2=O)c1	-2	-2	2	-1	-21
O=C(NCc1cccnc1)c1cccc2c1C(=O)N(C1CCCCC1)C2	.	-44	5	2	52*
SMILES	Phagocytosis inh	BB579 growth dn	Measles CPE	RAM network inh	Yeast lifespan up
COc1ccccc1-n1cc(C(=O)c2cc(Cl)ccc2O)cc(C#N)c1=O	.	.	.	9.7*	.
COc1ccc(N2C(=O)CCC(C(=O)NCCN3CCOCC3)C2c2ccc(OC)c(OC)c2)cc1 (stereo not given)	44*	-39	21	1	-5
COc1ccc(CNCc2cn(-c3cccc(F)c3)nc2-c2ccc(C)o2)cc1	.	.	.	1	.
Cc1nnc(SCC(=O)Nc2sc3c(c2C(=O)c2ccccc2)CCCC3)s1	-7	-3	12	3	1
O=C(CSC1=NS(=O)(=O)c2ccccc21)Nc1ccccc1	1	73*	6	-1	-11
CCOc1cnn(-c2cc(Oc3ccc(C)cc3)ncn2)c(=O)c1Cl	0	-27	20	1	-11
Oc1ccc(/C=C/c2nc(-c3ccccc3O)n(-c3ccccc3)n2)cc1	.	98*	6	3	-20
Cc1scc(C(=O)Nn2cnnc2)c1-c1ccccc1	-1	-12	41*	1	-11
CCOC(=O)Cc1csc(NC(=S)NC(=O)c2ccccc2Br)n1	1	-11	17	8.6*	7
Cn1c(NCc2cccc(Br)c2)nc2ccccc21	0	-22	3	3	-10
CN1C(N)=NC(=O)/C1=C/c1ccccc1F	.	.	.	0	.
O=C(OCc1ccccc1)/C(=C/c1ccc(Cl)cc1)NC(=O)c1ccccc1Cl	-4	-56	14	9.2*	-1
CCOC(=O)/C(=N\Nc1cccc(C(F)(F)F)c1)N(CCOC)CCOC	0	54*	11	0	-11
COc1cccc(N2CCN(C(=O)c3c(C)nn(-c4ccccc4)c3C)CC2)c1	.	.	.	1	.
Cc1nn(C(C)(C)C)c(OC(=O)c2cccs2)c1Sc1ccccc1	-1	-72	17	11*	15
COc1ccc(-n2cc(-c3ccc(OC)c(OC)c3)[nH]c2=S)cc1	.	.	.	1	.
CC(C)(C)n1nnnc1C(c1cccnc1)N(Cc1ccccc1)Cc1ccco1 (stereo not given)	.	-35	23	0	-10
CCc1ccc(C2NC(=S)NC3=C2C(=O)N(c2ccccc2OC)C(c2ccc(CC)cc2)N3)cc1 (stereo not given)	-1	53*	14	1	-18
COc1ccc(C(=O)CSc2nnc(CCc3ccccc3)n2-c2ccccc2)cc1	0	-41	25*	4	25
CC(C)n1nc(C(=O)Oc2cccc(Cl)c2Cl)c2ccccc2c1=O	-5	-32	9	2	35*
Cc1cccc(-n2nnc3c(=O)n(CC(=O)Nc4cc(C)on4)cnc32)c1	.	.	.	3	.
COc1ccccc1-c1nc(SCC(=O)NCC2CCCO2)c2c(=O)n(C)c(=O)n(C)c2n1 (stereo not given)	.	.	.	7	.
O=C(O)C1C(c2ccccc2)C(C(=O)OCCCO)C1c1ccccc1 (stereo not given)	0	-37	0	3	6
O=C(CCCn1cnc([N+](=O)[O-])n1)Nc1cccc(O)c1	.	.	.	2	.
Cc1ccc(OC2=NS(=O)(=O)c3ccccc32)cc1	-1	-44	28*	1	-6
Cn1c(SCC(=O)N2CCCc3ccccc32)nnc1-c1c[nH]c2ccccc12	-1	-45	2	-1	43*
O=C(NCc1ccccc1)C1=C[C@@H](c2coc3ccccc3c2=O)C[C@@H](OCc2ccc(CO)cc2)O1	.	.	.	8.5*	.
NC(N)=N/N=C/c1ccc(OCc2ccc(Cl)cc2)cc1	-2	78*	5	0	-10

Source: PubChem
